Results taken from ChEMBL document CHEMBL4689842, “EUbOPEN Chemogenomics Library wave 1” (2021).

Tested on: Fibroblast
Assay: Multiplex assay against human fibroblast
Format: toxicity, cell-based
Outline: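 Live cells carried four stains from seeding: Hoechst33342, BioTracker Green Microtubule Cytoskeleton Dye, MitoTracker Red and Annexin V Alexa Fluor 680. They were imaged on a CQ1 microscope at 37°C and 5% CO2 after compound addition. Using CellPathfinder machine-learning gating, cells were split into Hoechst high-intensity objects or normal cells, normal cells into healthy, pyknosed or fragmented nuclei, and pyknosed cells into mitotic or apoptotic; tubulin, mitochondrial-mass and membrane-permeability phenotypes are per cents of healthy-nucleus cells.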

[1] = 12 h, 1 µM, compound concentration 1 uM, replicate 1
[2] = 12 h, 1 µM, compound concentration 1 uM, replicate 2
[3] = 12 h, 10 µM, compound concentration 10 uM, replicate 1
[4] = 12 h, 10 µM, compound concentration 10 uM, replicate 2
[5] = 24 h, 1 µM, compound concentration 1 uM, replicate 1
[6] = 24 h, 1 µM, compound concentration 1 uM, replicate 2
[7] = 24 h, 10 µM, compound concentration 10 uM, replicate 1
[8] = 24 h, 10 µM, compound concentration 10 uM, replicate 2
[9] = 48 h, 1 µM, compound concentration 1 uM, replicate 1
[10] = 48 h, 1 µM, compound concentration 1 uM, replicate 2
[11] = 48 h, 10 µM, compound concentration 10 uM, replicate 1
[12] = 48 h, 10 µM, compound concentration 10 uM, replicate 2

Cc1c(P(=S)(c2ccccc2)c2ccccc2)n2ccccc2[n+]1C/C=C/c1ccccc1.[Br-]
Population Apoptotic (%) [1]: 63% | Population Fragmented Nuclei (%) [1]: 26% | Population Healthy Nuclei (%) [1]: 43% | Population Hoechst High Intensity Objects (%) [1]: 7% | Population Membrane Permeable-Phenotype (%) [1]: 7% | Population Mitochondria Different-Phenotype (%) [1]: 28% | Population Mitotic Cells (%) [1]: 36% | Population Normal (%) [1]: 92% | Population Pyknosed Nuclei (%) [1]: 30% | Population Tubulin-Different-Phenotype (%) [1]: 60% | Total Cell Count [1]: 177 | Population Apoptotic (%) [2]: 75% | Population Fragmented Nuclei (%) [2]: 50% | Population Healthy Nuclei (%) [2]: 45% | Population Hoechst High Intensity Objects (%) [2]: 22% | Population Membrane Permeable-Phenotype (%) [2]: 10% | Population Mitochondria Different-Phenotype (%) [2]: 50% | Population Mitotic Cells (%) [2]: 25% | Population Normal (%) [2]: 77% | Population Pyknosed Nuclei (%) [2]: 4% | Population Tubulin-Different-Phenotype (%) [2]: 31% | Total Cell Count [2]: 93 | Population Apoptotic (%) [3]: 73% | Population Fragmented Nuclei (%) [3]: 23% | Population Healthy Nuclei (%) [3]: 14% | Population Hoechst High Intensity Objects (%) [3]: 14% | Population Membrane Permeable-Phenotype (%) [3]: 5% | Population Mitochondria Different-Phenotype (%) [3]: 64% | Population Mitotic Cells (%) [3]: 26% | Population Normal (%) [3]: 85% | Population Pyknosed Nuclei (%) [3]: 62% | Population Tubulin-Different-Phenotype (%) [3]: 88% | Total Cell Count [3]: 137 | Population Apoptotic (%) [4]: 94% | Population Fragmented Nuclei (%) [4]: 21% | Population Healthy Nuclei (%) [4]: 10% | Population Hoechst High Intensity Objects (%) [4]: 8% | Population Membrane Permeable-Phenotype (%) [4]: 83% | Population Mitochondria Different-Phenotype (%) [4]: 83% | Population Mitotic Cells (%) [4]: 5% | Population Normal (%) [4]: 91% | Population Pyknosed Nuclei (%) [4]: 68% | Population Tubulin-Different-Phenotype (%) [4]: 83% | Total Cell Count [4]: 108 | Population Apoptotic (%) [5]: 70% | Population Fragmented Nuclei (%) [5]: 22% | Population Healthy Nuclei (%) [5]: 58% | Population Hoechst High Intensity Objects (%) [5]: 9% | Population Membrane Permeable-Phenotype (%) [5]: 5% | Population Mitochondria Different-Phenotype (%) [5]: 40% | Population Mitotic Cells (%) [5]: 29% | Population Normal (%) [5]: 90% | Population Pyknosed Nuclei (%) [5]: 19% | Population Tubulin-Different-Phenotype (%) [5]: 59% | Total Cell Count [5]: 181 | Population Apoptotic (%) [6]: 75% | Population Fragmented Nuclei (%) [6]: 55% | Population Healthy Nuclei (%) [6]: 40% | Population Hoechst High Intensity Objects (%) [6]: 33% | Population Membrane Permeable-Phenotype (%) [6]: 9% | Population Mitochondria Different-Phenotype (%) [6]: 31% | Population Mitotic Cells (%) [6]: 25% | Population Normal (%) [6]: 66% | Population Pyknosed Nuclei (%) [6]: 3% | Population Tubulin-Different-Phenotype (%) [6]: 15% | Total Cell Count [6]: 124 | Population Apoptotic (%) [7]: 85% | Population Fragmented Nuclei (%) [7]: 17% | Population Healthy Nuclei (%) [7]: 10% | Population Hoechst High Intensity Objects (%) [7]: 18% | Population Membrane Permeable-Phenotype (%) [7]: 8% | Population Mitochondria Different-Phenotype (%) [7]: 83% | Population Mitotic Cells (%) [7]: 14% | Population Normal (%) [7]: 81% | Population Pyknosed Nuclei (%) [7]: 71% | Population Tubulin-Different-Phenotype (%) [7]: 75% | Total Cell Count [7]: 138 | Population Apoptotic (%) [8]: 100% | Population Fragmented Nuclei (%) [8]: 23% | Population Healthy Nuclei (%) [8]: 38% | Population Hoechst High Intensity Objects (%) [8]: 26% | Population Membrane Permeable-Phenotype (%) [8]: 81% | Population Mitochondria Different-Phenotype (%) [8]: 81% | Population Mitotic Cells (%) [8]: 0% | Population Normal (%) [8]: 73% | Population Pyknosed Nuclei (%) [8]: 38% | Population Tubulin-Different-Phenotype (%) [8]: 81% | Total Cell Count [8]: 163 | Population Apoptotic (%) [9]: 60% | Population Fragmented Nuclei (%) [9]: 33% | Population Healthy Nuclei (%) [9]: 54% | Population Hoechst High Intensity Objects (%) [9]: 12% | Population Membrane Permeable-Phenotype (%) [9]: 6% | Population Mitochondria Different-Phenotype (%) [9]: 42% | Population Mitotic Cells (%) [9]: 40% | Population Normal (%) [9]: 87% | Population Pyknosed Nuclei (%) [9]: 11% | Population Tubulin-Different-Phenotype (%) [9]: 64% | Total Cell Count [9]: 191 | Population Apoptotic (%) [10]: 100% | Population Fragmented Nuclei (%) [10]: 29% | Population Healthy Nuclei (%) [10]: 70% | Population Hoechst High Intensity Objects (%) [10]: 10% | Population Membrane Permeable-Phenotype (%) [10]: 2% | Population Mitochondria Different-Phenotype (%) [10]: 48% | Population Mitotic Cells (%) [10]: 0% | Population Normal (%) [10]: 89% | Population Pyknosed Nuclei (%) [10]: 0% | Population Tubulin-Different-Phenotype (%) [10]: 72% | Total Cell Count [10]: 123 | Population Apoptotic (%) [11]: 92% | Population Fragmented Nuclei (%) [11]: 36% | Population Healthy Nuclei (%) [11]: 21% | Population Membrane Permeable-Phenotype (%) [11]: 0% | Population Mitochondria Different-Phenotype (%) [11]: 85% | Population Mitotic Cells (%) [11]: 7% | Population Pyknosed Nuclei (%) [11]: 42% | Population Tubulin-Different-Phenotype (%) [11]: 95% | Total Cell Count [11]: 141 | Population Apoptotic (%) [12]: 84% | Population Fragmented Nuclei (%) [12]: 52% | Population Healthy Nuclei (%) [12]: 18% | Population Hoechst High Intensity Objects (%) [12]: 32% | Population Membrane Permeable-Phenotype (%) [12]: 25% | Population Mitochondria Different-Phenotype (%) [12]: 75% | Population Mitotic Cells (%) [12]: 15% | Population Normal (%) [12]: 67% | Population Pyknosed Nuclei (%) [12]: 29% | Population Tubulin-Different-Phenotype (%) [12]: 100% | Total Cell Count [12]: 65
